Legend:
Mus musculus [1] = species: Mus musculus; experiment: Anti-inflammatory potency was measured in mice by modification of the croton oil ear assay; design: reference not given here
Mus musculus [2] = species: Mus musculus; experiment: Anti-inflammatory potency was measured in mice at 5 hours by modification of the Tonelli croton oil ear assay; format: functional
Method in brief: (§1)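 Topical dosing in mice. Compounds at 10^-4% to 10^-6% (w/v) were dissolved in 0.6–0.7% croton oil, in a vehicle of pyridine/water/diethyl ether 20:5:74 (v/v). 10 µL was applied to the inner aspect of both pinnae daily for 5 days. Animals were killed 5 h after the last dose, and 6-mm ear punch biopsies were weighed. Potency was calculated relative to betamethasone 17-valerate from the mean left-plus-right ear punch weights.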

Mus musculus [3] = species: Mus musculus; experiment: Anti-inflammatory potency was measured in mice at 5 hours by modification of the croton oil ear assay; format: functional
Method in brief: as §1

Work on COCC(=O)OCC(=O)[C@@]1(OC(=O)c2ccco2)[C@H](C)CC2C3CCC4=CC(=O)C=CC4(C)[C@@]3(F)C(O)CC21C (stereo partly drawn) yielded a Potency (Mus musculus [1]) of 3.2 and a Potency (Mus musculus [2]) of 0.8.

C[C@@H]1CC2C3C[C@H](F)C4=CC(=O)C=CC4(C)[C@@]3(Cl)C(O)CC2(C)[C@@]1(OC(=O)c1ccco1)C(=O)CCl (stereo partly drawn) was tested, and the Potency (Mus musculus [1]) was 5.1 and the Potency (Mus musculus [2]) was 1.1.

With CC(=O)OCC(=O)[C@@]1(OC(=O)c2ccco2)[C@H](C)CC2C3CCC4=CC(=O)C=CC4(C)[C@@]3(F)C(O)CC21C (stereo partly drawn) the Potency (Mus musculus [1]) was 2.2 and the Potency (Mus musculus [2]) was 1.7.

With CC(=O)OCC(=O)[C@@]1(OC(=O)c2cccs2)[C@H](C)CC2C3CCC4=CC(=O)C=CC4(C)[C@@]3(F)C(O)CC21C (stereo partly drawn) the Potency (Mus musculus [1]) was 2.9 and the Potency (Mus musculus [2]) was 1.6.

Compound C=C1CC2C3CCC4=CC(=O)C=CC4(C)[C@@]3(F)C(O)CC2(C)[C@@]1(OC(=O)c1ccco1)C(=O)COC(C)=O (stereo partly drawn) has a Potency (Mus musculus [1]) of 1.1 and a Potency (Mus musculus [2]) of 0.5.

With C[C@@H]1CC2C3CCC4=CC(=O)C=CC4(C)[C@@]3(F)C(O)CC2(C)[C@@]1(OC(=O)c1ccoc1)C(=O)CCl (stereo partly drawn) the Potency (Mus musculus [1]) was 1.2 and the Potency (Mus musculus [2]) was 1.

Work on CC(=O)OCC(=O)[C@@]1(OC(=O)c2ccco2)[C@H](C)CC2C3CCC4=CC(=O)C=CC4(C)[C@@]3(Cl)C(O)CC21C (stereo partly drawn) yielded a Potency (Mus musculus [1]) of 4.4 and a Potency (Mus musculus [2]) of 1.7.

CC(=O)OCC(=O)[C@@]1(OC(=O)c2ccco2)[C@@H](C)CC2C3CCC4=CC(=O)C=CC4(C)[C@@]3(F)C(O)CC21C (stereo partly drawn) gave a Potency (Mus musculus [1]) of 0.2 and a Potency (Mus musculus [2]) of 0.5.

CC(=O)OCC(=O)[C@@]1(OC(=O)c2ccc(C)s2)[C@H](C)CC2C3CCC4=CC(=O)C=CC4(C)[C@@]3(F)C(O)CC21C (stereo partly drawn) was tested, and the Potency (Mus musculus [1]) was 1.7 and the Potency (Mus musculus [2]) was 2.4.

With CCCC(=O)OCC(=O)[C@@]1(OC(=O)c2ccco2)[C@H](C)CC2C3CCC4=CC(=O)C=CC4(C)[C@@]3(F)C(O)CC21C (stereo partly drawn) the Potency (Mus musculus [2]) was 1.1.

With C[C@@H]1C[C@H]2[C@@H]3CCC4=CC(=O)C=C[C@]4(C)[C@@]3(Cl)[C@@H](O)C[C@]2(C)[C@@]1(OC(=O)c1ccco1)C(=O)CF the Potency (Mus musculus [1]) was 4.4 and the Potency (Mus musculus [2]) was 1.4.

Compound C[C@@H]1CC2C3CCC4=CC(=O)C=CC4(C)[C@@]3(Cl)C(O)CC2(C)[C@@]1(OC(=O)c1cccs1)C(=O)CCl (stereo partly drawn) has a Potency (Mus musculus [1]) of 4.5 and a Potency (Mus musculus [2]) of 1.2.

Work on CC(=O)OCC(=O)[C@@]1(OC(=O)c2ccoc2)[C@H](C)CC2C3CCC4=CC(=O)C=CC4(C)[C@@]3(F)C(O)CC21C (stereo partly drawn) yielded a Potency (Mus musculus [1]) of 3.2 and a Potency (Mus musculus [2]) of 2.9.

Compound C=C1CC2C3CCC4=CC(=O)C=CC4(C)C3C(O)CC2(C)[C@@]1(OC(=O)c1ccco1)C(=O)COC(C)=O (stereo partly drawn) has a Potency (Mus musculus [1]) of 1.2 and a Potency (Mus musculus [2]) of 2.7.

CC(=O)OCC(=O)[C@@]1(OC(=O)c2ccco2)[C@H](C)CC2C3C[C@H](F)C4=CC(=O)C=CC4(C)C3C(O)CC21C (stereo partly drawn) showed a Potency (Mus musculus [1]) of 2.1 and a Potency (Mus musculus [2]) of 2.7.

For C[C@@H]1CC2C3CCC4=CC(=O)C=CC4(C)[C@@]3(F)C(O)CC2(C)[C@@]1(OC(=O)c1ccco1)C(=O)CCl (stereo partly drawn), the Potency (Mus musculus [1]) was 2.3 and the Potency (Mus musculus [2]) was 1.6.

C[C@H]1CC2C3CCC4=CC(=O)C=CC4(C)[C@@]3(F)C(O)CC2(C)[C@@]1(OC(=O)c1ccco1)C(=O)CCl (stereo partly drawn) was tested, and the Potency (Mus musculus [1]) was 0.9 and the Potency (Mus musculus [2]) was 0.6.

With C[C@H]1CC2C3CCC4=CC(=O)C=CC4(C)[C@@]3(F)C(O)CC2(C)[C@@]1(OC(=O)c1cccs1)C(=O)CCl (stereo partly drawn) the Potency (Mus musculus [1]) was 2.6 and the Potency (Mus musculus [2]) was 1.3.

Work on CCC(=O)OCC(=O)[C@@]1(OC(=O)c2ccco2)[C@H](C)CC2C3CCC4=CC(=O)C=CC4(C)C3C(O)CC21C (stereo partly drawn) yielded a Potency (Mus musculus [1]) of 1.5 and a Potency (Mus musculus [2]) of 1.1.

Work on CC(=O)OCC(=O)[C@@]1(OC(=O)c2ccco2)CCC2C3CCC4=CC(=O)C=CC4(C)C3C(O)CC21C (stereo partly drawn) yielded a Potency (Mus musculus [1]) of 0.9 and a Potency (Mus musculus [2]) of 1.3.

COCC(=O)OCC(=O)[C@@]1(OC(=O)c2ccco2)[C@H](C)CC2C3CCC4=CC(=O)C=CC4(C)[C@@]3(Cl)C(O)CC21C (stereo partly drawn) gave a Potency (Mus musculus [1]) of 4.3.

With C[C@@H]1CC2C3CCC4=CC(=O)C=CC4(C)[C@@]3(Cl)C(O)CC2(C)[C@@]1(OC(=O)c1ccco1)C(=O)CCl (stereo partly drawn) the Potency (Mus musculus [1]) was 6.1 and the Potency (Mus musculus [2]) was 1.

In the case of C=C1CC2C3CCC4=CC(=O)C=CC4(C)C3(Cl)C(O)CC2(C)[C@@]1(OC(=O)c1ccco1)C(=O)COC(C)=O (stereo partly drawn), the Potency (Mus musculus [3]) is reported as 2.2 and the Potency (Mus musculus [2]) is reported as 2.3.

For CCCCC(=O)O[C@]1(C(=O)CO)[C@@H](C)C[C@H]2[C@@H]3CCC4=CC(=O)C=C[C@]4(C)[C@@]3(F)[C@@H](O)C[C@@]21C [BETAMETHASONE VALERATE], the Potency (Mus musculus [1]) was 1 and the Potency (Mus musculus [2]) was 1.

Compound CCC(=O)OCC(=O)[C@@]1(OC(=O)c2ccco2)[C@H](C)CC2C3CCC4=CC(=O)C=CC4(C)[C@@]3(F)C(O)CC21C (stereo partly drawn) has a Potency (Mus musculus [1]) of 6.8 and a Potency (Mus musculus [2]) of 2.1.
